Common to all, as to format: functional, organism-based
Assay [1] is filed under the species Mus musculus. Nature of the assay: Uptake of [111In]-labeled compound in muscle at 2 hr pi in the absence of […]. The following applies: Muscle tissue. Put shortly: (§1)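 C57 BL/6 female mice, 7–8 weeks old, inoculated s.c. in right flank with 1×10^6 B16/F1 melanoma cells. Used 9–10 days later at tumor weight ~500 mg. […] HPLC-purified 111In-DOTA peptide (neutral pH) given via tail vein, with or without […]. Killed 2 h pi. Tissues weighed and gamma-counted. Uptake expressed as % ID/g.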

The species named for assay [2] is Mus musculus. The experiment in a line: Uptake of [111In]-labeled compound in liver at 2 hr pi in the presence of […]. The method in brief: as §1
The species named for assay [3] is Mus musculus. Nature of the assay: Uptake of [111In]-labeled compound in kidney at 2 hr pi in the absence of […]. The method in brief: as §1
The species entered for assay [4] is Mus musculus. Nature of the assay: Uptake of [111In]-labeled compound in lung at 2 hr pi in the presence of […]. The method in brief: as §1
Assay [5] is filed under the species Mus musculus. Nature of the assay: Uptake of [111In]-labeled compound in heart at 2 hr pi in the presence of […]. Put shortly:
as §1

For assay [6], the species on record is Mus musculus. Nature of the assay: Uptake of [111In]-labeled compound in kidney at 2 hr pi in the presence of […]. The method in brief: as §1
The species named for assay [7] is Mus musculus. The experiment in a line: Uptake of [111In]-labeled compound in muscle at 2 h pi in the presence of […]. The following applies: Muscle tissue. The method in brief: as §1
For assay [8], the species on record is Mus musculus. The experiment in a line: Uptake of [111In]-labeled compound in tumor at 2 hr pi in the presence of 10 mg NDP. The method in brief:
as §1

On to DOTA-ReCCEHdFRWCRPV-NH2, for which the ID/g in the assay filed under Mus musculus [1] is 0.03%; in the assay filed under Mus musculus [2], 1.61%; in the assay listed under Mus musculus [3], 8.72%; in the assay listed under Mus musculus [4] it was 0.44%; in the assay filed under Mus musculus [5] it was 0.33%; in the assay filed under Mus musculus [6], 11.2%. The values for the ID/g in the assay listed under Mus musculus [7] and in the assay listed under Mus musculus [8] were 0.18% and 1.95%, respectively.

(Values after ChEMBL document CHEMBL1135742, “Modification of the structure of a metallopeptide: synthesis and biological evaluation of (111)In-labeled DOTA-conjugated rhenium-cyclized alpha-MSH analogues” (J Med Chem, 2002).)
